Assay [1] concerns the target Beta-1 adrenergic receptor (Cavia porcellus, UniProt B0FL73). Description: (§1) Antagonist activity against beta-1 adrenergic receptor in isolated guinea pig atria. Format: functional. To be noted: read-out: pA2 (converted). The method, boiled down: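 Atria from adult male guinea pigs (300–350 g), stabilized 45 min in Tyrode solution. Isoprenaline dose-effect curve by single doses, each run to maximal response. Antagonist added at increasing concentrations with 15 min contact per dose; solutions freshly prepared.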

The target of assay [2] is Beta-2 adrenergic receptor (Cavia porcellus, UniProt Q8K4Z4). Briefly: (§2) Antagonist activity against beta-2 adrenergic receptor in isolated guinea pig trachea. The assay is classed as functional, tissue-based. The conditions noted are these: read-out: pA2 (converted).
Sequence of Beta-2 adrenergic receptor (Q8K4Z4 whole entry): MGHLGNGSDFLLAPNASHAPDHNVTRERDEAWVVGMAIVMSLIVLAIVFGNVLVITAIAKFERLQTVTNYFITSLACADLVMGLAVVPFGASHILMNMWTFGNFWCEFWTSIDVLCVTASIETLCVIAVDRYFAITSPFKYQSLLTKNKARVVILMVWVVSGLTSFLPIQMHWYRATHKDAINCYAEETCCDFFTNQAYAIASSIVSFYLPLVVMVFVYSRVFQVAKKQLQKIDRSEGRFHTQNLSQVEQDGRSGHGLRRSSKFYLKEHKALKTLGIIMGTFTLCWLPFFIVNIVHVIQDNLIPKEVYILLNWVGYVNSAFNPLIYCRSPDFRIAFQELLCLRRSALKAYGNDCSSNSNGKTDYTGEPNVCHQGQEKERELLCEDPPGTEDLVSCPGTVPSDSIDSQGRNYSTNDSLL
The target of assay [3] is Beta-2 adrenergic receptor (Cavia porcellus) (UniProt Q8K4Z4). Described as §2. The assay is classed as functional, tissue-based.
Sequence of Beta-2 adrenergic receptor (Cavia porcellus) (Q8K4Z4 whole entry, looked up): as the sequence (Q8K4Z4 whole entry) above
Assay [4] addresses Beta-1 adrenergic receptor (Cavia porcellus) (UniProt B0FL73). Described as §1. Format: functional. An outline of the steps:
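Atria from adult male guinea pigs (300–350 g), stabilized 45 min in Tyrode solution. Isoprenaline dose-effect curve by single doses, each run to maximal response. Antagonist added at increasing concentrations with 15 min contact per dose; solutions freshly prepared. Percent inhibition of the maximal agonist response measured; pA2 (50% reduction) and pA10 (90%) calculated by the Arunlakshana–Schild method.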

Sequence of Beta-1 adrenergic receptor (Cavia porcellus) (B0FL73 1-467): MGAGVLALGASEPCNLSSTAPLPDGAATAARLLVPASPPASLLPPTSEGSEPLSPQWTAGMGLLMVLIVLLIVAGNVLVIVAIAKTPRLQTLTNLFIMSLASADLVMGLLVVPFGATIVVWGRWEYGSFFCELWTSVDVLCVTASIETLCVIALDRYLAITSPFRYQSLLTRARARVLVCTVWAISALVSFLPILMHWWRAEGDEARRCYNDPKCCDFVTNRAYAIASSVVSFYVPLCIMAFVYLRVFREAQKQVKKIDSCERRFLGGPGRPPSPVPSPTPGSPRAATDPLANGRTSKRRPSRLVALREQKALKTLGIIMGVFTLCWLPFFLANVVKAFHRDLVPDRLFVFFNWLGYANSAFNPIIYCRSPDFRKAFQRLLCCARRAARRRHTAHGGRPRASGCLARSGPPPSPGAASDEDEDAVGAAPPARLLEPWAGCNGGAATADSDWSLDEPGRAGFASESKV
Sequence of Beta-1 adrenergic receptor (B0FL73 whole entry): as the sequence (B0FL73 1-467) above

For `CC(C)NCC(O)COC(=O)c1ccc2c(c1)OCO2` (stereo not given), the Kb in assay [1] was 0.126 µM.
For `CC(C)NCC(O)COC(=O)Cc1cccs1` (stereo not given), the results for the Kb in assay [2] and in assay [1] were 10 µM and 11 µM, respectively. The pA10 in assay [3] was determined as 4.35; in assay [4], 4.28.
For `CC(C)NCC(O)COC(=O)C1CCCCC1` (stereo not given), the results for the Kb in assay [2] and in assay [1] were 2.29 µM and 12.3 µM, respectively. Moreover, the pA10 in assay [3] came out at 4.62; in assay [4], 4.2.
Taken in the same sequence, the figures for `CC(C)(C)NCC(O)COC(=O)c1cccs1` (stereo not given) were 0.0191 µM, 0.457 µM, 6.82 and 5.42.
The corresponding values for `CC(C)NCC(O)COC(=O)c1cccs1` (stereo not given) are 0.468 µM, 1.58 µM, 5.54 and 5.11.
The corresponding values for `CC(C)NCC(O)COC(=O)C(C)C` (stereo not given) are 4.27 µM, 26.9 µM, 4.52 and 3.9.
`CC(C)(C)NCC(O)COC(=O)C1CCCCC1` (stereo not given): the Kb was 2.51 µM in assay [2] and 7.94 µM in assay [1]. Moreover, the pA10 is 4.71 in assay [3] and 4.22 in assay [4].
As to `COc1ccc(OC)c(C(O)C(C)NC(C)(C)C)c1` (stereo not given), the figures for the pA10 in assay [3] and in assay [4] were 5.96 and 3.98, respectively.
Turning to `CC(C)C(=O)OCC(O)CNC(C)(C)C` (stereo not given), the Kb was 28.8 µM in assay [2] and 11.5 µM in assay [1]. In addition, the values for the pA10 in assay [3] and in assay [4] were 3.94 and 4.1, respectively.
Taken in the same sequence, the figures for `CCC(=O)OCC(O)CNC(C)(C)C` (stereo not given) were 26.3 µM, 28.2 µM, 3.79 and 3.74.
